One block for each molecule: values may come before it. The source made the active and inactive calls. The calls are words filed in the database; no cut-off is given here.
Legend:
[1] = Apparent permeability across apical to basolateral side in dog RRCK cells; type: ADME, cell-based, Canis lupus familiaris, MDCKII-LE; conditions: MDCK
[2] = system: Cynomolgus monkey; test: Binding affinity to PDE2A in cynomolgus monkey striatum at 215 MBq, iv measured for 90 mins by PET analysis; type: functional, organism-based; conditions: Macaca fascicularis, 215 M, tested as the 18F-labelled form
Method in brief: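 Two male cynomolgus monkeys, 5–6 years old, were fasted overnight and premedicated with ketamine (10 mg/kg IM) and glycopyrrolate (0.01 mg/kg IM). They were then intubated and kept under isoflurane (1.5−2.0% in oxygen). Tracer was an IV bolus via the saphenous vein, targeting 37 MBq/kg. A 90 min dynamic scan followed. Striatal binding potential was derived by a simplified reference tissue model, with cerebellum as the reference region.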

[3] = molecular target: cAMP and cAMP-inhibited cGMP 3',5'-cyclic phosphodiesterase 10A (Homo sapiens, UniProt Q9Y233); test: Inhibition of PDE10A (unknown origin)
[4] = molecular target: High affinity cAMP-specific and IBMX-insensitive 3',5'-cyclic phosphodiesterase 8B (Homo sapiens, UniProt O95263); test: Inhibition of PDE8B (unknown origin)
[5] = molecular target: High affinity cGMP-specific 3',5'-cyclic phosphodiesterase 9A (Homo sapiens, UniProt O76083); test: Inhibition of PDE9A (unknown origin)
[6] = molecular target: 3',5'-cyclic-AMP phosphodiesterase 7B (Homo sapiens, UniProt Q9NP56); test: Inhibition of PDE7B (unknown origin)
[7] = molecular target: cGMP-specific 3',5'-cyclic phosphodiesterase (Homo sapiens, UniProt O76074); test: Inhibition of PDE5A (unknown origin)
[8] = molecular target: 3',5'-cyclic-AMP phosphodiesterase 4D (Homo sapiens, UniProt Q08499); test: Inhibition of PDE4D (unknown origin)
[9] = molecular target: cGMP-inhibited 3',5'-cyclic phosphodiesterase 3A (Homo sapiens, UniProt Q14432); test: Inhibition of PDE3A (unknown origin)
[10] = molecular target: Dual specificity calcium/calmodulin-dependent 3',5'-cyclic nucleotide phosphodiesterase 1B (Homo sapiens, UniProt Q01064); test: Inhibition of PDE1B (unknown origin)
[11] = Ratio of total drug level in brain to plasma in Wistar Han rat at 1 mg/kg, iv after 2 hrs; type: ADME, organism-based; parameters: dose 1 mg/kg, route intravenous
Method in brief: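 Wistar-Han rats received a single 1 mg/kg IV dose. Total drug levels in brain and plasma were determined from pharmacokinetics over 0−2 h post-dose and expressed as a ratio.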

[12] = Fraction unbound in human plasma; type: ADME, cell-free
[13] = Fraction unbound in rat plasma; type: ADME, cell-free
[14] = Fraction unbound in rat brain; type: ADME, tissue-based
[15] = molecular target: cGMP-dependent 3',5'-cyclic phosphodiesterase (Homo sapiens, UniProt O00408); test: Inhibition of full length recombinant human PDE2A expressed in Sf21 cells using [3H]-cGMP as substrate by scintillation proximity assay
[16] = Drug uptake in cynomolgus monkey cerebellum at 215 MBq, iv measured for 90 mins by PET analysis; type: ADME, organism-based, Macaca fascicularis; conditions: in vivo, 1.5 h
Method in brief: (§1)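 Male cynomolgus monkeys (n=2, 5–6 years) were fasted overnight and given ketamine 10 mg/kg IM plus glycopyrrolate 0.01 mg/kg IM. They were intubated and maintained under isoflurane (1.5−2.0% in O2). The radiotracer was given as an IV saphenous bolus targeting 37 MBq/kg. A 57Co transmission scan provided attenuation/scatter correction. A 90 min dynamic acquisition was binned into 16 frames (5×1, 5×5, 6×10 min).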

[17] = Drug uptake in cynomolgus monkey caudate nucleus at 215 MBq, iv measured for 90 mins by PET analysis; type: ADME, organism-based, Macaca fascicularis; conditions: in vivo, 1.5 h; method in brief: as §1
[18] = Drug uptake in cynomolgus monkey skull at 215 MBq, iv measured for 90 mins by PET analysis; type: ADME, organism-based, Macaca fascicularis; conditions: in vivo, 1.5 h; method in brief: as §1
[19] = system: Putamen; test: Drug uptake in cynomolgus monkey putamen at 215 MBq, iv measured for 90 mins by PET analysis; type: ADME, organism-based, Macaca fascicularis; conditions: in vivo, 1.5 h; method in brief: as §1

High affinity cAMP-specific and IBMX-insensitive 3',5'-cyclic phosphodiesterase 8B, sequence (O95263 whole entry): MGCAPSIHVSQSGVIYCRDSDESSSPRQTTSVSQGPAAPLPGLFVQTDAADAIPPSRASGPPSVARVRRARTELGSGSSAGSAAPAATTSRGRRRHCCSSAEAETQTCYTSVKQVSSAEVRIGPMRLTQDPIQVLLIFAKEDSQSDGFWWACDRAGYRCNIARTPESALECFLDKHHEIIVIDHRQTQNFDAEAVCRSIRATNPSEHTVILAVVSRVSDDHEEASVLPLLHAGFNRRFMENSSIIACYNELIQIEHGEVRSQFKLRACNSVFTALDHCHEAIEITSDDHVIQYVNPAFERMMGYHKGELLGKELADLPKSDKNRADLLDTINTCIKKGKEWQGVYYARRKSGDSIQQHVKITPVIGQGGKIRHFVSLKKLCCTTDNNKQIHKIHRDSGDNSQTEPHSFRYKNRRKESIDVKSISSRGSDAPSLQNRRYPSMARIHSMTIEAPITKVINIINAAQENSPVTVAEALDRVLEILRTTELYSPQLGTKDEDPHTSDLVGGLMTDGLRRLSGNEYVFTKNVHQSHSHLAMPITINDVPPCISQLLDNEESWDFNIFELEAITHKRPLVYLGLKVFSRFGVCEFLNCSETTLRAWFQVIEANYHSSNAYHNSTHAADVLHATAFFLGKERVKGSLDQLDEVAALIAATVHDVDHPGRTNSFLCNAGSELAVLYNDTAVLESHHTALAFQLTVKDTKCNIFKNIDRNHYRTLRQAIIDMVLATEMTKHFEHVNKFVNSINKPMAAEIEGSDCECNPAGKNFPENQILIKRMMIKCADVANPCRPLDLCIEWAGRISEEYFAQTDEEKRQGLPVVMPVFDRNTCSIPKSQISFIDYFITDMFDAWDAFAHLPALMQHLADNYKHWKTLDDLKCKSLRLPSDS
cGMP-inhibited 3',5'-cyclic phosphodiesterase 3A, sequence (Q14432 whole entry): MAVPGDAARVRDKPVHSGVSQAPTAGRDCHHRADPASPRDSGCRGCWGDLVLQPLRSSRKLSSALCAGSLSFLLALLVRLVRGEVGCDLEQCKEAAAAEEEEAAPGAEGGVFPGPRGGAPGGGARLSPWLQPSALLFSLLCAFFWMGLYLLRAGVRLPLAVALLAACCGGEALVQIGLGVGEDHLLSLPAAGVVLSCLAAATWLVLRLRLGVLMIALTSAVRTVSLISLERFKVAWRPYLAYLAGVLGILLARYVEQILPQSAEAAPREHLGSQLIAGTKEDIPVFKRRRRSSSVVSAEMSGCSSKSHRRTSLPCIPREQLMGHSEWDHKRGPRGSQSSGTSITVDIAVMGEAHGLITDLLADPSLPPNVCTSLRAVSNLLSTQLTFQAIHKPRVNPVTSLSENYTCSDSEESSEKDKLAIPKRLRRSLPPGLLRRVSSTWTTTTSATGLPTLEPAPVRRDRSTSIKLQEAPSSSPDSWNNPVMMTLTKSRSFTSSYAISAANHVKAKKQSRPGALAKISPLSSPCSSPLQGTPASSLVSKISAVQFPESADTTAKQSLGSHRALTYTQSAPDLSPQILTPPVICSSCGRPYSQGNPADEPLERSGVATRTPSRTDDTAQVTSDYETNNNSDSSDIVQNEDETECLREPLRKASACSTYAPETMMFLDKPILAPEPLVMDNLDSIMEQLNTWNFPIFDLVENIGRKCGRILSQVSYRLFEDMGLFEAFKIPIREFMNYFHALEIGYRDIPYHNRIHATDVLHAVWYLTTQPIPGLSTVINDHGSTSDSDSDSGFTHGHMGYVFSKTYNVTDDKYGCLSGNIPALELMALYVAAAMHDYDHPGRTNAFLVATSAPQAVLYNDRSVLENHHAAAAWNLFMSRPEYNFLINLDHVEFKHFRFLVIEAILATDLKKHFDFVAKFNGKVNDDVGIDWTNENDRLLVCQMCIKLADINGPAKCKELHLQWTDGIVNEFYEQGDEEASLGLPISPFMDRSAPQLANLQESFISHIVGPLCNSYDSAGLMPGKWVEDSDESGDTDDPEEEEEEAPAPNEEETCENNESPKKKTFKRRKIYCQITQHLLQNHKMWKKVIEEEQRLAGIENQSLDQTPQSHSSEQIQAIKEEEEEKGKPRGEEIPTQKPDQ
Dual specificity calcium/calmodulin-dependent 3',5'-cyclic nucleotide phosphodiesterase 1B, sequence (Q01064 whole entry): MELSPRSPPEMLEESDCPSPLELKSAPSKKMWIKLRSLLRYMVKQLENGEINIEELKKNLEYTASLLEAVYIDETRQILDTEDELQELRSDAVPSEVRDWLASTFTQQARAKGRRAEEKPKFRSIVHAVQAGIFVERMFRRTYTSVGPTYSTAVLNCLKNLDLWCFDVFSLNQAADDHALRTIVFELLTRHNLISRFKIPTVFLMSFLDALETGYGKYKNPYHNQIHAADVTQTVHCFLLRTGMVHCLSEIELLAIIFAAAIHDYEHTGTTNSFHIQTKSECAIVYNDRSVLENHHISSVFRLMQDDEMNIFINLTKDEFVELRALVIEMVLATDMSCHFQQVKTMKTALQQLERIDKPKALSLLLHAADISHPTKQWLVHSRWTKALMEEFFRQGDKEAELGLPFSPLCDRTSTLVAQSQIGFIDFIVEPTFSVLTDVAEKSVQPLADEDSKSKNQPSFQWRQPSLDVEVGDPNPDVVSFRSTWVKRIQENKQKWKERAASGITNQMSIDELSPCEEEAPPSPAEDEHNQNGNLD
cGMP-dependent 3',5'-cyclic phosphodiesterase, sequence (O00408 whole entry): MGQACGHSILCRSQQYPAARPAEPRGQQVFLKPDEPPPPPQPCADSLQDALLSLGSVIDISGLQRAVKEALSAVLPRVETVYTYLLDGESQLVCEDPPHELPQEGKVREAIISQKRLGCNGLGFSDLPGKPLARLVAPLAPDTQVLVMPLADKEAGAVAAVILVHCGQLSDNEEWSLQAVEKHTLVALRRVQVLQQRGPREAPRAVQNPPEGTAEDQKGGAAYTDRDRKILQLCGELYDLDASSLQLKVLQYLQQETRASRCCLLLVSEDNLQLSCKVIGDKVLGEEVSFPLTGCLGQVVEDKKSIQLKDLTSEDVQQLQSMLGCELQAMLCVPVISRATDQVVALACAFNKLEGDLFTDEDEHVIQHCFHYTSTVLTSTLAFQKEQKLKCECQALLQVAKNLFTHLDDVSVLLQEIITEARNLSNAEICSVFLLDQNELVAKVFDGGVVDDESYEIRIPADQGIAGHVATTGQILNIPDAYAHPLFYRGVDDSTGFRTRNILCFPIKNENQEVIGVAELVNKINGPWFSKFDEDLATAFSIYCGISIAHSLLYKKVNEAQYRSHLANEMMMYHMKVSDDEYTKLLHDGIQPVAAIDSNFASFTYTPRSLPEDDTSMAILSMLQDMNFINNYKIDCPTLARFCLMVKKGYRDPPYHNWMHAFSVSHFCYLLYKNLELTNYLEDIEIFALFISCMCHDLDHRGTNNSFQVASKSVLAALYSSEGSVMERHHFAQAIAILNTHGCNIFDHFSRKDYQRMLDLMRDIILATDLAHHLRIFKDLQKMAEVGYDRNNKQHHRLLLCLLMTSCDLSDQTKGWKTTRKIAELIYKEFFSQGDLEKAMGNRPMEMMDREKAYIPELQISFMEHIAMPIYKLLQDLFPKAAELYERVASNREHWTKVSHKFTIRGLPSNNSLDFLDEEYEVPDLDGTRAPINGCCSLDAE
cAMP and cAMP-inhibited cGMP 3',5'-cyclic phosphodiesterase 10A, sequence (Q9Y233 whole entry): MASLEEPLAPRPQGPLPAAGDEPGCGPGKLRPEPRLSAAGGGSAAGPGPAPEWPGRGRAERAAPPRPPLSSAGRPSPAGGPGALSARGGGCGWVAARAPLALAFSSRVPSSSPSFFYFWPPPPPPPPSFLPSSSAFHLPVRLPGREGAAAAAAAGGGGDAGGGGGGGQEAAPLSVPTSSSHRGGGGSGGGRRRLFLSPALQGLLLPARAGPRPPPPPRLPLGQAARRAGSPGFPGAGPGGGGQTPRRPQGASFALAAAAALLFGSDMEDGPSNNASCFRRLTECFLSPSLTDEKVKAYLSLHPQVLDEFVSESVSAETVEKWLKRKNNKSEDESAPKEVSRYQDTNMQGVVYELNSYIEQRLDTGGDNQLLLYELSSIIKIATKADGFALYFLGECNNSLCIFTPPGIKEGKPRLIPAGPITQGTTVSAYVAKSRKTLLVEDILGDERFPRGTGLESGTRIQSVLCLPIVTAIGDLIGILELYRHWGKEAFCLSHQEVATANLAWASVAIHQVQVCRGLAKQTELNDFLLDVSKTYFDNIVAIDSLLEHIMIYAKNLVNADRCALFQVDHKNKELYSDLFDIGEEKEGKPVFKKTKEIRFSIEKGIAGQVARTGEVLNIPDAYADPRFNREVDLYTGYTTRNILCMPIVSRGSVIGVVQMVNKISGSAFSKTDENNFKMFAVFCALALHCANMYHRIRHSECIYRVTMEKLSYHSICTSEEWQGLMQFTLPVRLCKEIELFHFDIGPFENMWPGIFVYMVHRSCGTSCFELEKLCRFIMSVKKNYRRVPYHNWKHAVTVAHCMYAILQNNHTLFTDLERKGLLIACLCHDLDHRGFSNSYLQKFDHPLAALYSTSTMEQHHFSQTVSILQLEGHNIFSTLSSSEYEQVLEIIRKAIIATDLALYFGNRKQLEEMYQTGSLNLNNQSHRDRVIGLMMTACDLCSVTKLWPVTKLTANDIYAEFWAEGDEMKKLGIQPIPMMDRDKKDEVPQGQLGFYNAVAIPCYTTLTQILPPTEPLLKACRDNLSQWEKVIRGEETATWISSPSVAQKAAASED
3',5'-cyclic-AMP phosphodiesterase 7B, sequence (Q9NP56 whole entry): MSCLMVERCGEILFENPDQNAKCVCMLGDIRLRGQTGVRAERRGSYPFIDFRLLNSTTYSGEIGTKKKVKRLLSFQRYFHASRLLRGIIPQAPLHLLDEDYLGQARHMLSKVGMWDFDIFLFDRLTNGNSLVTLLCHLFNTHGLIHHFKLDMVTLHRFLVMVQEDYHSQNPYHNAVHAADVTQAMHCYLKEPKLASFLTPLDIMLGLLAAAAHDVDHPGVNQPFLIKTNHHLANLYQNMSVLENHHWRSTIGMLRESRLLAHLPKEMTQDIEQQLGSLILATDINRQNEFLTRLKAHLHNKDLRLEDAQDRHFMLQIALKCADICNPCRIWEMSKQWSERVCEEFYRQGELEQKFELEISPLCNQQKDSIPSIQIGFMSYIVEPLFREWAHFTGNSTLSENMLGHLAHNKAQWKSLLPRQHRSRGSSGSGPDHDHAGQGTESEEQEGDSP

Papp A→B [1]: 21.5 ×10⁻⁶ cm/s
SMILES: Cn1ncc(-c2nn(C)c3ncnc(N4CCC4)c23)c1-c1ccc(C(F)(F)F)cc1

Activity [2]: Active | IC50 [3]: 3.9 µM | IC50 [4]: > 10 µM | IC50 [5]: > 10 µM | IC50 [6]: 12 µM | IC50 [7]: 26 µM | IC50 [8]: > 30 µM | IC50 [9]: > 30 µM | IC50 [10]: > 30 µM | BPR ([11]; brain, 2 h): 1.56 | fraction unbound [12]: 0.17 | fraction unbound [13]: 0.24 | fraction unbound [14]: 0.077 | IC50 [15]: 0.00053 µM | Papp A→B [1]: 21 ×10⁻⁶ cm/s
SMILES: Cc1nc(-c2cnn(C)c2-c2ccc(C(F)(F)F)cc2)c2c(N3CC(F)C3)ncnn12

Drug uptake [16]: Active | Drug uptake [17]: Active | Drug uptake [18]: Not Active | Drug uptake [19]: Active
SMILES: Cc1nc(-c2cnn(C)c2-c2ccc(C(F)(F)F)cc2)c2c(N3CC([18F])C3)ncnn12

Kp at 2 h ([11]; Wistar Han, brain and plasma, read-out: BPR): 0.34 | fraction unbound [12]: 0.23 | fraction unbound [13]: 0.29 | fraction unbound [14]: 0.17 | Papp A→B [1]: 42 ×10⁻⁶ cm/s
SMILES: COc1ccc(-c2c(-c3nc(C)n4ncnc(N5CCC5)c34)cnn2C)c(C)c1

Source: ChEMBL document CHEMBL2380216, “Design and selection parameters to accelerate the discovery of novel central nervous system positron emission tomography (PET) ligands and their application in the development of a novel phosphodiesterase 2A PET ligand” (J Med Chem, 2013)
